Data set [1] has as its system Mus musculus. As to the kind of experiment: Anticonvulsant activity in ip dosed albino CF-1 mouse assessed as dose required to protect against maximal electroshock-induced seizures after 0.5 hrs. The class given is functional. In outline:
(§1)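 Male CF-1 mice (18–25 g), i.p. in 0.5% methyl cellulose at 30, 100 and 300 mg/kg; MES: 60 Hz, 50 mA, 0.2 s through tetracaine-primed corneal electrodes; protection = abolished hind limb tonic extension. Value given as minimum dose active in half or more of mice.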
(In general: The maximal electroshock test induces tonic seizures with an electrical stimulus.)

Data set [2] relates to Mus musculus. As to the kind of experiment: Anticonvulsant activity in ip dosed albino CF-1 mouse assessed as dose required to protect against maximal electroshock-induced seizures after 2 hrs. It is filed as functional. In outline:
as §1

Data set [3] has as its system Mus musculus. Put plainly: Anticonvulsant activity in ip dosed albino CF-1 mouse assessed as dose required to protect against maximal electroshock-induced seizures after 4 hrs. It is filed as functional. In a few lines:
as §1

The subject of data set [4] is Mus musculus. As to the kind of experiment: Anticonvulsant activity in albino CF-1 mouse assessed as protection against subcutaneous metrazol-induced seizures at 300 mg/kg, ip after 0.5 hrs. The class given is functional, organism-based. Also noted: dose 300 mg/kg. In outline:
(§2)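 Male CF-1 mice, i.p. at 30, 100, 300 mg/kg in 0.5% methyl cellulose; metrazol dose convulsing 97% of animals injected s.c. in midline neck fold, mice isolated and watched 30 min; protected if no 3–5 s clonic spasm episode of limbs, jaws or vibrissae.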

Data set [5] relates to Mus musculus. As to the kind of experiment: Anticonvulsant activity in albino CF-1 mouse assessed as protection against subcutaneous metrazol-induced seizures at 300 mg/kg, ip after 4 hrs. It is filed as functional, organism-based. Also noted: dose 300 mg/kg. In outline: as §2
Data set [6] deals with Mus musculus. Put plainly: Neurotoxicity in ip dosed albino CF-1 mouse assessed as dose required to cause motor impairment after 0.5 hrs by rotarod test. It is filed as toxicity, organism-based. The conditions noted are these: in vivo. In outline: (§3)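 Minimal motor impairment in male CF-1 mice by rotorod after i.p. dosing; toxic if animal falls off rotating rod 3 times within 1 min. Screen doses 30, 100, 300 mg/kg; quantitative TD50 (95% confidence interval) determined at time of peak effect.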

Data set [7] concerns Mus musculus. Put plainly: Neurotoxicity in ip dosed albino CF-1 mouse assessed as dose required to cause motor impairment after 4 hrs by rotarod test. The conditions noted are these: in vivo. It is filed as toxicity, organism-based. In a few lines: as §3
(In general: In the rotarod test animals must keep their balance on a rotating rod.)

Data set [8] has as its system Rattus norvegicus. As to the kind of experiment: Acute toxicity in Sprague-Dawley rat assessed as motor impairment at 100 mg/kg, ip after 4 hrs. The class given is organism-based. Also noted: dose 100 mg/kg, route intraperitoneal. The following applies: in vivo. In outline:
(§4)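 Male albino Sprague Dawley rats, two per dose, given test compound i.p. as a suspension in 0.5% methyl cellulose. Behaviour was closely observed and recorded over 4 h to detect acute motor impairment. Values are scored as animals toxic over animals tested at each time point.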

For data set [9], the system named is Rattus norvegicus. Put plainly: Acute toxicity in Sprague-Dawley rat assessed as motor impairment at 100 mg/kg, ip after 2 hrs. The following applies: in vivo. Details: dose 100 mg/kg, route intraperitoneal. It is filed as organism-based. In outline:
as §4

Data set [10] concerns Rattus norvegicus. As to the kind of experiment: Acute toxicity in Sprague-Dawley rat assessed as motor impairment at 100 mg/kg, ip after 1 hr. It is filed as organism-based. Details: dose 100 mg/kg, route intraperitoneal. The following applies: in vivo. In outline: as §4
For data set [11], the system named is Rattus norvegicus. Put plainly: Acute toxicity in Sprague-Dawley rat assessed as motor impairment at 100 mg/kg, ip after 0.5 hrs. The class given is organism-based. Details: dose 100 mg/kg, route intraperitoneal. The following applies: in vivo. In a few lines: as §4
Data set [12] has as its system Rattus norvegicus. Put plainly: Acute toxicity in Sprague-Dawley rat assessed as motor impairment at 100 mg/kg, ip after 0.25 hrs. The class given is organism-based. Also noted: dose 100 mg/kg, route intraperitoneal. The conditions noted are these: in vivo. In a few lines: as §4
Data set [13] has as its system Mus musculus. Put plainly: Neurotoxicity in albino CF-1 mouse assessed as motor impairment at 300 mg/kg, ip after 0.5 hrs by rotarod test. The class given is toxicity, organism-based. Also noted: dose 300 mg/kg, route intraperitoneal. The conditions noted are these: in vivo. In outline: as §3
In data set [14] the test system is Mus musculus. As to the kind of experiment: Neurotoxicity in albino CF-1 mouse assessed as motor impairment at 300 mg/kg, ip after 4 hrs by rotarod test. The class given is toxicity, organism-based. Details: dose 300 mg/kg, route intraperitoneal. The conditions noted are these: in vivo. In outline:
as §3

Data set [15] has as its system Rattus norvegicus. Put plainly: Toxicity in Sprague-Dawley rat assessed as change in body weight at 600 mg/kg, ip measured after 24 hrs of clonus of one of the fore limbs seizure stage in protected rat. The following applies: in vivo. The class given is organism-based. Details: dose 600 mg/kg, route intraperitoneal. In outline: (§5)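 Male Sprague Dawley rats (150–180 g) dosed i.p. then challenged with pilocarpine; body weight change measured 24 h after first Stage III seizure, split by protected and non-protected rats, given ± S.E.M.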

For data set [16], the system named is Rattus norvegicus. As to the kind of experiment: Toxicity in Sprague-Dawley rat assessed as change in body weight at 600 mg/kg, ip measured after 24 hrs of clonus of one of the fore limbs seizure stage in non-protected rat. The following applies: in vivo. Also noted: dose 600 mg/kg, route intraperitoneal. The class given is organism-based. In a few lines:
as §5

Data set [17] is described as follows: Octanol-phosphate buffer partition coefficient, log P of the compound at 5 mg, after 24 hrs by UV spectroscopic analysis. The class given is physicochemical. In a few lines: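 5 mg compound added to 10 mL octanol plus 10 mL phosphate buffer in stoppered tube, mechanically shaken 24 h at room temperature, then left in separating funnel 6 h to equilibrate.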

The test system of data set [18] is Rattus norvegicus. As to the kind of experiment: Acute toxicity in Sprague-Dawley rat assessed as motor impairment at 300 mg/kg, ip after 0.25 hrs. The class given is organism-based. Also noted: dose 300 mg/kg, route intraperitoneal. The following applies: in vivo. In a few lines:
as §4

Data set [19] concerns Rattus norvegicus. Put plainly: Acute toxicity in Sprague-Dawley rat assessed as motor impairment at 300 mg/kg, ip after 0.5 hrs. It is filed as organism-based. Also noted: dose 300 mg/kg, route intraperitoneal. The following applies: in vivo. In a few lines: as §4
Data set [20] deals with Rattus norvegicus. As to the kind of experiment: Acute toxicity in Sprague-Dawley rat assessed as motor impairment at 300 mg/kg, ip after 1 hr. It is filed as organism-based. Also noted: dose 300 mg/kg, route intraperitoneal. The following applies: in vivo. In outline:
as §4

Data set [21] deals with Rattus norvegicus. Put plainly: Acute toxicity in Sprague-Dawley rat assessed as motor impairment at 300 mg/kg, ip after 2 hrs. It is filed as organism-based. Details: dose 300 mg/kg, route intraperitoneal. The following applies: in vivo. In a few lines:
as §4

The subject of data set [22] is Rattus norvegicus. As to the kind of experiment: Acute toxicity in Sprague-Dawley rat assessed as motor impairment at 300 mg/kg, ip after 4 hrs. The class given is organism-based. Details: dose 300 mg/kg, route intraperitoneal. The following applies: in vivo. In a few lines: as §4
Data set [23] deals with Rattus norvegicus. Put plainly: Acute toxicity in Sprague-Dawley rat assessed as motor impairment at 600 mg/kg, ip after 0.25 hrs. It is filed as organism-based. Also noted: dose 600 mg/kg, route intraperitoneal. The conditions noted are these: in vivo. In a few lines: as §4
The test system of data set [24] is Rattus norvegicus. Put plainly: Acute toxicity in Sprague-Dawley rat assessed as motor impairment at 600 mg/kg, ip after 0.5 hrs. The class given is organism-based. Also noted: dose 600 mg/kg, route intraperitoneal. The conditions noted are these: in vivo. In a few lines: as §4
In data set [25] the test system is Rattus norvegicus. Put plainly: Acute toxicity in Sprague-Dawley rat assessed as motor impairment at 600 mg/kg, ip after 1 hr. The class given is organism-based. Also noted: dose 600 mg/kg, route intraperitoneal. The conditions noted are these: in vivo. In outline: as §4
The subject of data set [26] is Rattus norvegicus. As to the kind of experiment: Acute toxicity in Sprague-Dawley rat assessed as motor impairment at 600 mg/kg, ip after 2 hrs. It is filed as organism-based. Details: dose 600 mg/kg, route intraperitoneal. The conditions noted are these: in vivo. In a few lines: as §4
Data set [27] concerns Rattus norvegicus. Put plainly: Acute toxicity in Sprague-Dawley rat assessed as motor impairment at 600 mg/kg, ip after 4 hrs. The conditions noted are these: in vivo. Details: dose 600 mg/kg, route intraperitoneal. The class given is organism-based. In a few lines:
as §4

Molecules are shown by their SMILES. The source made the active and inactive calls. No cut-off for these calls is given here.

By logP is commonly meant a log measure of how a compound divides between an organic and an aqueous phase. Read a high logP as a more lipophilic compound.

For `O=C1NC(=O)C(c2ccccc2)(c2ccccc2)N1` [PHENYTOIN], the Activity came to 30 mg/kg in the data set with Mus musculus [1]; 30 mg/kg with Mus musculus [2]; 30 mg/kg in the data set on Mus musculus [3]; 100 mg/kg in the data set on Mus musculus [6]; 100 mg/kg in the data set on Mus musculus [7]. In addition, the result in the data set on Mus musculus [4] and with Mus musculus [5] was inactive.
For `O=C1Nc2ccccc2/C1=N/NC(=O)c1ccncc1`, the Activity result in the data set on Rattus norvegicus [8], in the data set on Rattus norvegicus [9], in the data set with Rattus norvegicus [10], in the data set on Rattus norvegicus [11], in the data set on Rattus norvegicus [12] and in the data set with Mus musculus [13] was “Non-toxic” in each case. For the same molecule, the Activity entry in the data set on Mus musculus [14] is reported as “Non-toxic”; with Rattus norvegicus [15] it was “Non-toxic”; in the data set on Rattus norvegicus [16], 20 g; in the data set on Rattus norvegicus [18], “Non-toxic”; in the data set on Rattus norvegicus [19], “Non-toxic”; with Rattus norvegicus [20], “Non-toxic”. The Activity result in the data set with Rattus norvegicus [21], in the data set on Rattus norvegicus [22], in the data set on Rattus norvegicus [23], in the data set on Rattus norvegicus [24], in the data set on Rattus norvegicus [25] and with Rattus norvegicus [26] was “Non-toxic” each time. Further, the Activity result with Rattus norvegicus [27] is “Non-toxic”. The logP at 24 h in data set [17] came out at 1.12.

The values are drawn from ChEMBL document CHEMBL1667749, “Design & synthesis of N'-[substituted] pyridine-4-carbohydrazides as potential anticonvulsant agents” (Eur J Med Chem, 2011).
